Experimental data as given in ChEMBL document CHEMBL2034907, “Indiosides G-K: steroidal glycosides with cytotoxic and anti-inflammatory activities from Solanum violaceum” (J Nat Prod, 2012).
Converted amounts (≈) assume the structure as drawn.

Tests used:
[1] = test system: MDA-MB-231; assay: Cytotoxicity against human MDA-MB-231 cells by MTT assay; assay type: functional, cell-based
[2] = test system: MCF7; assay: Cytotoxicity against human MCF7 cells by MTT assay; assay type: functional, cell-based
[3] = test system: Ca9-22; assay: Cytotoxicity against human Ca9-22 cells by MTT assay; assay type: functional, cell-based
[4] = test system: A549; assay: Cytotoxicity against human A549 cells by MTT assay; assay type: functional, cell-based
[5] = Cytotoxicity against human Hep3B cells by MTT assay; assay type: functional, cell-based, Hep 3B2
[6] = test system: HepG2; assay: Cytotoxicity against human HepG2 cells by MTT assay; assay type: functional, cell-based
[7] = Antiinflammatory activity in human neutrophils assessed as inhibition of FMLP/CB-induced superoxide anion generation incubated for 5 mins prior to FMLP/CB-challenge measured after 10 mins by spectrophotometry; assay type: functional, cell-based; settings: Neutrophil
Procedure, shortened: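 Neutrophils isolated by dextran sedimentation and Ficoll centrifugation. Cells were given 0.5 mg/mL ferricytochrome c and 1 mM Ca2+ and equilibrated at 37 °C for 2 min. They were then exposed to drug for 5 min and to cytochalasin B (1 μg/mL) for 3 min, then activated with fMLP (100 nM) for 10 min. Read-out was SOD-inhibitable ferricytochrome c reduction at 550 nm, monitored continuously. Mean ± SEM, n = 3.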

[8] = Antiinflammatory activity in human neutrophils assessed as inhibition of FMLP/CB-induced elastase release incubated for 5 mins prior to FMLP/CB-challenge by spectrophotometry; assay type: functional, cell-based; settings: Neutrophil
Procedure, shortened: (§1)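 Neutrophils isolated from human blood by dextran sedimentation and Ficoll centrifugation, used at 6 × 10^5/mL with MeO-Suc-Ala-Ala-Pro-Val-p-nitroanilide (100 μM). Equilibrated 2 min at 37 °C, compound added for 5 min, then activated with fMLP (100 nM)/CB (0.5 μg/mL). Absorbance at 405 nm monitored continuously. Initial elastase release rate expressed as % of the fMLP/CB-activated DMSO control. PMSF positive control; mean ± SEM, n = 3.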

[9] = test system: Neutrophil; assay: Ratio of PMSF IC50 to compound IC50 for antiinflammatory activity assessed as inhibition of elastase release in human neutrophils; assay type: functional
[10] = Cytotoxicity against human neutrophils assessed as increase in LDH level relative to control; assay type: cell-based; settings: neutrophil
Procedure, shortened: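 Lysed-cell reference made with 0.1% Triton X-100, 30 min at 37 °C. LDH in the cell-free medium was measured with a commercial kit. Result given as a percentage of total LDH release.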

[11] = Antiinflammatory activity in human neutrophils assessed as inhibition of FMLP/CB-induced elastase release at 10 ug/mL incubated for 5 mins prior to FMLP/CB-challenge by spectrophotometry; assay type: functional; settings: Neutrophil; procedure, shortened: as §1
[12] = Antiinflammatory activity in human neutrophils assessed as inhibition of FMLP/CB-induced superoxide anion generation at 10 ug/mL incubated for 5 mins prior to FMLP/CB-challenge measured after 10 mins by spectrophotometry; assay type: functional; settings: Neutrophil
Procedure, shortened: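 Human neutrophils isolated by dextran sedimentation and Ficoll centrifugation, supplemented with ferricytochrome c (0.5 mg/mL) and Ca2+ (1 mM). Equilibrated 2 min at 37 °C, compound added for 5 min, then cytochalasin B (1 μg/mL) for 3 min, then fMLP (100 nM) for 10 min. SOD-inhibitable ferricytochrome c reduction followed at 550 nm with stirring. Expressed as % of fMLP/CB-activated response. DPI positive control; mean ± SEM, n = 3.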

## CC[C@H](CC[C@@H](C)[C@H]1CC[C@H]2[C@@H]3C(O)C=C4C[C@@H](O[C@@H]5O[C@H](CO)[C@@H](O)[C@H](O)[C@H]5O)CC[C@]4(C)[C@H]3CC[C@]12C)C(C)C (some centres not stated)
[1]
  IC50: > 20 µg/mL
[2]
  IC50: > 20 µg/mL
[3]
  IC50: > 20 µg/mL
[4]
  IC50: > 20 µg/mL
[5]
  IC50: > 20 µg/mL
[6]
  IC50: > 20 µg/mL

## c1ccc2c(c1)[I+]c1ccccc1-2 [DIPHENYLENEIODONIUM]
[7]
  IC50: 0.22 µg/mL

## C[C@H]1CC[C@]2(OC1)O[C@H]1C[C@H]3[C@@H]4CC=C5C[C@@H](O[C@@H]6O[C@H](CO)[C@@H](O)[C@H](O)[C@H]6O[C@@H]6O[C@@H](C)[C@H](O)[C@@H](O)[C@H]6O)CC[C@]5(C)[C@H]4CC[C@]3(C)[C@H]1[C@H]2C
[1]
  IC50: 6.12 µg/mL (≈ 8.47 µM)
[2]
  IC50: 4.78 µg/mL (≈ 6.61 µM)
[3]
  IC50: 2.95 µg/mL (≈ 4.08 µM)
[4]
  IC50: 3.09 µg/mL (≈ 4.27 µM)
[5]
  IC50: 2.95 µg/mL (≈ 4.08 µM)
[6]
  IC50: 2.22 µg/mL (≈ 3.07 µM)

## O=S(=O)(F)Cc1ccccc1 [PHENYLMETHYLSULFONYLFLUORIDE]
[8]
  IC50: 22.8 µg/mL (≈ 131 µM)

## C[C@H]1CC[C@@]2(OC1)O[C@H]1C[C@H]3[C@@H]4CC=C5C[C@@H](O[C@@H]6O[C@H](CO)[C@@H](O)[C@H](O)[C@H]6O[C@@H]6O[C@@H](C)[C@H](O)[C@@H](O)[C@H]6O)CC[C@]5(C)[C@H]4CC[C@]3(C)[C@H]1[C@@H]2C
[1]
  IC50: 7.25 µg/mL (≈ 10 µM)
[2]
  IC50: 5.84 µg/mL (≈ 8.08 µM)
[3]
  IC50: 4.51 µg/mL (≈ 6.24 µM)
[4]
  IC50: 4.26 µg/mL (≈ 5.89 µM)
[5]
  IC50: 6.98 µg/mL (≈ 9.66 µM)
[6]
  IC50: 6.48 µg/mL (≈ 8.96 µM)

## C/C(=C\CO)CC[C@@H]1[C@@]2(C)CC[C@H](O[C@@H]3O[C@H](CO)[C@@H](O)[C@H](O)[C@H]3O)C(C)(C)[C@@H]2CC[C@]1(C)O [TRICALYSIOSIDE U]
[1]
  IC50: > 20 µg/mL
[2]
  IC50: > 20 µg/mL
[3]
  IC50: > 20 µg/mL
[4]
  IC50: > 20 µg/mL
[5]
  IC50: > 20 µg/mL
[6]
  IC50: > 20 µg/mL

## C[C@H]1CC[C@@]2(OC1)O[C@H]1C[C@H]3[C@@H]4CC=C5C[C@@H](O[C@@H]6O[C@H](CO)[C@@H](O[C@@H]7O[C@@H](C)[C@H](O)[C@@H](O)[C@H]7O)[C@H](O)[C@H]6O[C@@H]6O[C@@H](C)[C@H](O)[C@@H](O)[C@H]6O)CC[C@]5(C)[C@H]4CC[C@]3(C)[C@H]1[C@@H]2C
[1]
  IC50: 5.84 µg/mL (≈ 6.72 µM)
[2]
  IC50: 8.84 µg/mL (≈ 10.2 µM)
[9]
  Ratio IC50: 5
[10]
  Activity: Toxic
[8]
  IC50: 4.04 µg/mL (≈ 4.65 µM)
[3]
  IC50: 3.77 µg/mL (≈ 4.34 µM)
[4]
  IC50: 4.09 µg/mL (≈ 4.71 µM)
[5]
  IC50: 2.87 µg/mL (≈ 3.3 µM)
[6]
  IC50: 6.44 µg/mL (≈ 7.41 µM)
[7]
  IC50: 1.62 µg/mL (≈ 1.86 µM)

## O=C(/C=C/c1ccc(O)cc1)NCCc1ccc(O)cc1 [N-P-COUMAROYL TYRAMINE]
[1]
  IC50: > 20 µg/mL
[2]
  IC50: > 20 µg/mL
[11]
  inhibition at 10 µg/mL: -0.17%
[12]
  inhibition at 10 µg/mL: 23.2%
[10]
  Activity: Non-toxic
[3]
  IC50: 12.3 µg/mL (≈ 43.3 µM)
[4]
  IC50: 15.2 µg/mL (≈ 53.7 µM)
[5]
  IC50: 11.2 µg/mL (≈ 39.6 µM)
[6]
  IC50: 9.57 µg/mL (≈ 33.8 µM)

## C[C@H]1CC[C@]2(OC1)O[C@H]1C[C@H]3[C@@H]4CC=C5C[C@@H](O[C@@H]6O[C@H](CO)[C@@H](O[C@@H]7O[C@@H](C)[C@H](O)[C@@H](O)[C@H]7O)[C@H](O)[C@H]6O[C@@H]6O[C@@H](C)[C@H](O)[C@@H](O)[C@H]6O)CC[C@]5(C)[C@H]4CC[C@]3(C)[C@H]1[C@H]2C [BORASSOSIDE E]
[1]
  IC50: 2.75 µg/mL (≈ 3.16 µM)
[2]
  IC50: 2.61 µg/mL (≈ 3 µM)
[10]
  Activity: Toxic
[8]
  IC50: 111 µg/mL (≈ 128 µM)
[3]
  IC50: 2.33 µg/mL (≈ 2.68 µM)
[4]
  IC50: 2.34 µg/mL (≈ 2.69 µM)
[5]
  IC50: 2.03 µg/mL (≈ 2.34 µM)
[6]
  IC50: 1.83 µg/mL (≈ 2.11 µM)
[7]
  IC50: 0.62 µg/mL (≈ 0.713 µM)

## COc1cccc2c1C(=O)c1c(O)c3c(c(O)c1C2=O)C[C@@](O)(C(=O)CO)C[C@@H]3O[C@H]1C[C@H](N)[C@H](O)[C@H](C)O1 [DOXORUBICIN]
[1]
  IC50: 1.39 µg/mL (≈ 2.56 µM)
[2]
  IC50: 0.8 µg/mL (≈ 1.47 µM)
[3]
  IC50: 0.31 µg/mL (≈ 0.57 µM)
[4]
  IC50: 1.4 µg/mL (≈ 2.58 µM)
[5]
  IC50: 1.31 µg/mL (≈ 2.41 µM)

## C[C@H]1CC[C@@]2(OC1)O[C@H]1C[C@H]3[C@@H]4CC[C@H]5C[C@@H](O[C@@H]6O[C@H](CO)[C@@H](O[C@@H]7O[C@@H](C)[C@H](O)[C@@H](O)[C@H]7O)[C@H](O)[C@H]6O[C@@H]6O[C@@H](C)[C@H](O)[C@@H](O)[C@H]6O)CC[C@]5(C)[C@H]4CC[C@]3(C)[C@H]1[C@@H]2C
[1]
  IC50: 8.04 µg/mL (≈ 9.23 µM)
[2]
  IC50: 11.6 µg/mL (≈ 13.3 µM)
[11]
  inhibition at 10 µg/mL: 38.9%
[10]
  Activity: Toxic
[3]
  IC50: 6.76 µg/mL (≈ 7.76 µM)
[4]
  IC50: 7.27 µg/mL (≈ 8.35 µM)
[5]
  IC50: 3.32 µg/mL (≈ 3.81 µM)
[6]
  IC50: 5.33 µg/mL (≈ 6.12 µM)
[7]
  IC50: 2.84 µg/mL (≈ 3.26 µM)

## CC[C@H](CC[C@@H](C)[C@H]1CC[C@H]2[C@@H]3CC=C4C[C@@H](O[C@@H]5O[C@H](CO)[C@@H](O)[C@H](O)[C@H]5O)CC[C@]4(C)[C@H]3CC[C@]12C)C(C)C [SITOGLUSIDE]
[1]
  IC50: > 20 µg/mL
[2]
  IC50: > 20 µg/mL
[11]
  inhibition at 10 µg/mL: 1.58%
[12]
  inhibition at 10 µg/mL: 24.9%
[3]
  IC50: > 20 µg/mL
[4]
  IC50: > 20 µg/mL
[5]
  IC50: > 20 µg/mL
[6]
  IC50: > 20 µg/mL

## C[C@@H]1CC[C@]2(OC1)O[C@H]1C[C@H]3[C@@H]4CC=C5C[C@@H](O[C@@H]6O[C@H](CO)[C@@H](O[C@@H]7O[C@@H](C)[C@H](O)[C@@H](O)[C@H]7O)[C@H](O)[C@H]6O)CC[C@]5(C)[C@H]4CC[C@]3(C)[C@H]1[C@H]2C [BORASSOSIDE D]
[1]
  IC50: > 20 µg/mL
[2]
  IC50: > 20 µg/mL
[3]
  IC50: > 20 µg/mL
[4]
  IC50: > 20 µg/mL
[5]
  IC50: > 20 µg/mL
[6]
  IC50: > 20 µg/mL
